# Experiments:
# OVCAR-8 = experiment: Antiproliferative activity against human OVCAR-8 cells assessed as cell growth inhibition at 10 uM incubated for 48 hrs by sulforhodamine B assay relative to control; assay type: functional
# Outline: (§1)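 NCI-60 single-dose screen at 10^-5 M. Cells grown in RPMI 1640 with 5% FBS and 2 mM L-glutamine, plated at 5,000–40,000 cells/well, and preincubated 24 h. Drug (DMSO stock) added and incubated 48 h at 37 °C, 5% CO2. Adherent cells fixed with cold TCA, stained with 0.4% SRB in 1% acetic acid, dye solubilized in 10 mM trizma base, A515 read. Percent growth taken against time-zero and untreated control.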
# NCI/ADR-RES = experiment: Antiproliferative activity against human NCI/ADR-RES cells assessed as cell growth inhibition at 10 uM incubated for 48 hrs by sulforhodamine B assay relative to control; assay type: functional; outline: as §1
# M14 = experiment: Antiproliferative activity against human M14 cells assessed as cell growth inhibition at 10 uM incubated for 48 hrs by sulforhodamine B assay relative to control; assay type: functional; outline: as §1
# MOLT-4 = experiment: Antiproliferative activity against human MOLT-4 cells assessed as cell growth inhibition at 10 uM incubated for 48 hrs by sulforhodamine B assay relative to control; assay type: functional; outline: as §1
# UACC-62 = experiment: Antiproliferative activity against human UACC-62 cells assessed as cell growth inhibition at 10 uM incubated for 48 hrs by sulforhodamine B assay relative to control; assay type: functional; outline: as §1
# K562 = experiment: Antiproliferative activity against human K562 cells assessed as cell growth inhibition at 10 uM incubated for 48 hrs by sulforhodamine B assay relative to control; assay type: functional; outline: as §1
# SR = experiment: Antiproliferative activity against human SR cells assessed as cell growth inhibition at 10 uM incubated for 48 hrs by sulforhodamine B assay relative to control; assay type: functional; outline: as §1
# IGROV-1 = experiment: Antiproliferative activity against human IGROV-1 cells assessed as cell growth inhibition at 10 uM incubated for 48 hrs by sulforhodamine B assay relative to control; assay type: functional; outline: as §1
# Malme-3M = experiment: Antiproliferative activity against human Malme-3M cells assessed as cell growth inhibition at 10 uM incubated for 48 hrs by sulforhodamine B assay relative to control; assay type: functional; outline: as §1
# BT-549 = experiment: Antiproliferative activity against human BT-549 cells assessed as cell growth inhibition at 10 uM incubated for 48 hrs by sulforhodamine B assay relative to control; assay type: functional
# Outline: (§2)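 Single-dose NCI-60 prescreen at 10^-5 M. Cells in RPMI 1640 with 5% FBS and 2 mM L-glutamine, seeded 5,000–40,000 cells/well with 24 h preincubation, then drug exposure for 48 h at 37 °C under 5% CO2. Growth read by SRB staining of TCA-fixed cells at 515 nm against time-zero and untreated controls. Negative growth values denote cell kill.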
# LOX IMVI = experiment: Antiproliferative activity against human LOX IMVI cells assessed as cell growth inhibition at 10 uM incubated for 48 hrs by sulforhodamine B assay relative to control; assay type: functional; outline: as §1
# SNB-19 = experiment: Antiproliferative activity against human SNB-19 cells assessed as cell growth inhibition at 10 uM incubated for 48 hrs by sulforhodamine B assay relative to control; assay type: functional; outline: as §1
# SN12C = experiment: Antiproliferative activity against human SN12C cells assessed as cell growth inhibition at 10 uM incubated for 48 hrs by sulforhodamine B assay relative to control; assay type: functional; outline: as §1
# SK-MEL-5 = experiment: Antiproliferative activity against human SK-MEL-5 cells assessed as cell growth inhibition at 10 uM incubated for 48 hrs by sulforhodamine B assay relative to control; assay type: functional; outline: as §1
# NCI-H460 = experiment: Antiproliferative activity against human NCI-H460 cells assessed as cell growth inhibition at 10 uM incubated for 48 hrs by sulforhodamine B assay relative to control; assay type: functional; outline: as §1
# UO-31 = experiment: Antiproliferative activity against human UO-31 cells assessed as cell growth inhibition at 10 uM incubated for 48 hrs by sulforhodamine B assay relative to control; assay type: functional; outline: as §1
# HCT-15 = experiment: Antiproliferative activity against human HCT-15 cells assessed as cell growth inhibition at 10 uM incubated for 48 hrs by sulforhodamine B assay relative to control; assay type: functional
# Outline: (§3)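 NCI-60 one-dose prescreen at 10^-5 M. Cells grown in RPMI 1640 with 5% FBS and 2 mM glutamine, preincubated 24 h, then exposed 48 h at 37 °C. Adherent lines TCA-fixed, SRB-stained, A515 read. Growth percent relative to time-zero and control; negative values mean cell kill.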
# PC-3 = experiment: Antiproliferative activity against human PC-3 cells assessed as cell growth inhibition at 10 uM incubated for 48 hrs by sulforhodamine B assay relative to control; assay type: functional; outline: as §1
# NCI-H23 = experiment: Antiproliferative activity against human NCI-H23 cells assessed as cell growth inhibition at 10 uM incubated for 48 hrs by sulforhodamine B assay relative to control; assay type: functional; outline: as §1
# HL-60 = experiment: Antiproliferative activity against human HL-60 cells assessed as cell growth inhibition at 10 uM incubated for 48 hrs by sulforhodamine B assay relative to control; assay type: functional; outline: as §3
# MDA-MB-231 = experiment: Antiproliferative activity against human MDA-MB-231 cells assessed as cell growth inhibition at 10 uM incubated for 48 hrs by sulforhodamine B assay relative to control; assay type: functional; outline: as §1
# KM12 = experiment: Antiproliferative activity against human KM12 cells assessed as cell growth inhibition at 10 uM incubated for 48 hrs by sulforhodamine B assay relative to control; assay type: functional; outline: as §1
# MDA-MB-468 = experiment: Antiproliferative activity against human MDA-MB-468 cells assessed as cell growth inhibition at 10 uM incubated for 48 hrs by sulforhodamine B assay relative to control; assay type: functional; outline: as §1
# [1] = n-Octanol/phosphate buffer partition coefficient, logP of the compound at pH 7.4 incubated for 85 mins by shake-flask method; assay type: physicochemical
# Outline: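 Octanol–water partition by shake-flask: n-octanol with 0.15 M phosphate buffer pH 7.4 at 10:1 volumes. Buffer-phase absorbance read before mixing, then shaken 50 min and centrifuged at 2500 rpm for 35 min. Buffer absorbance read again; P = (Ai−Af)/Af × Vw/Vo.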
# SF-268 = experiment: Antiproliferative activity against human SF-268 cells assessed as cell growth inhibition at 10 uM incubated for 48 hrs by sulforhodamine B assay relative to control; assay type: functional; outline: as §1
# T47D = experiment: Antiproliferative activity against human T47D cells assessed as cell growth inhibition at 10 uM incubated for 48 hrs by sulforhodamine B assay relative to control; assay type: functional; outline: as §1
# Hs-578T = experiment: Antiproliferative activity against human Hs-578T cells assessed as cell growth inhibition at 10 uM incubated for 48 hrs by sulforhodamine B assay relative to control; assay type: functional; outline: as §1
# CCRF-CEM = experiment: Antiproliferative activity against human CCRF-CEM cells assessed as cell growth inhibition at 10 uM incubated for 48 hrs by sulforhodamine B assay relative to control; assay type: functional; outline: as §2
# MCF7 = experiment: Antiproliferative activity against human MCF7 cells assessed as cell growth inhibition at 10 uM incubated for 48 hrs by sulforhodamine B assay relative to control; assay type: functional; outline: as §1
# NCI-H522 = experiment: Antiproliferative activity against human NCI-H522 cells assessed as cell growth inhibition at 10 uM incubated for 48 hrs by sulforhodamine B assay relative to control; assay type: functional; outline: as §1
# ACHN = experiment: Antiproliferative activity against human ACHN cells assessed as cell growth inhibition at 10 uM incubated for 48 hrs by sulforhodamine B assay relative to control; assay type: functional; outline: as §2
# HCT-116 = experiment: Antiproliferative activity against human HCT-116 cells assessed as cell growth inhibition at 10 uM incubated for 48 hrs by sulforhodamine B assay relative to control; assay type: functional; outline: as §3
# U-251 = experiment: Antiproliferative activity against human U-251 cells assessed as cell growth inhibition at 10 uM incubated for 48 hrs by sulforhodamine B assay relative to control; assay type: functional; outline: as §1
# SF-539 = experiment: Antiproliferative activity against human SF-539 cells assessed as cell growth inhibition at 10 uM incubated for 48 hrs by sulforhodamine B assay relative to control; assay type: functional; outline: as §1
# MDA-MB-435 = experiment: Antiproliferative activity against human MDA-MB-435 cells assessed as cell growth inhibition at 10 uM incubated for 48 hrs by sulforhodamine B assay relative to control; assay type: functional; outline: as §1
# SK-MEL-2 = experiment: Antiproliferative activity against human SK-MEL-2 cells assessed as cell growth inhibition at 10 uM incubated for 48 hrs by sulforhodamine B assay relative to control; assay type: functional; outline: as §1
# HOP-92 = experiment: Antiproliferative activity against human HOP-92 cells assessed as cell growth inhibition at 10 uM incubated for 48 hrs by sulforhodamine B assay relative to control; assay type: functional; outline: as §3
# RPMI-8226 = experiment: Antiproliferative activity against human RPMI-8226 cells assessed as cell growth inhibition at 10 uM incubated for 48 hrs by sulforhodamine B assay relative to control; assay type: functional; outline: as §1
# HT-29 = experiment: Antiproliferative activity against human HT-29 cells assessed as cell growth inhibition at 10 uM incubated for 48 hrs by sulforhodamine B assay relative to control; assay type: functional; outline: as §1
# HOP-62 = experiment: Antiproliferative activity against human HOP-62 cells assessed as cell growth inhibition at 10 uM incubated for 48 hrs by sulforhodamine B assay relative to control; assay type: functional; outline: as §3
# NCI-H322M = experiment: Antiproliferative activity against human NCI-H322M cells assessed as cell growth inhibition at 10 uM incubated for 48 hrs by sulforhodamine B assay relative to control; assay type: functional; outline: as §1
compound,measurement,setting,value
CC(=O)c1ccc(-c2cn3ccnc3c(-c3ccc4ncn(C5CCCCC5)c4c3)n2)cc1,inhibition at 10 µM,OVCAR-8,6.38%
same,inhibition at 10 µM,NCI/ADR-RES,4.17%
same,inhibition at 10 µM,M14,3.43%
same,inhibition at 10 µM,MOLT-4,14.3%
same,inhibition at 10 µM,UACC-62,18.5%
same,inhibition at 10 µM,K562,9.6%
same,inhibition at 10 µM,SR,23.6%
same,inhibition at 10 µM,IGROV-1,19.1%
same,inhibition at 10 µM,Malme-3M,3.01%
same,inhibition at 10 µM,BT-549,4.68%
same,inhibition at 10 µM,LOX IMVI,14.5%
same,inhibition at 10 µM,SNB-19,3.96%
same,inhibition at 10 µM,SN12C,6.33%
same,inhibition at 10 µM,SK-MEL-5,24.8%
same,inhibition at 10 µM,NCI-H460,7.12%
same,inhibition at 10 µM,UO-31,23.1%
same,inhibition at 10 µM,HCT-15,18.8%
same,inhibition at 10 µM,PC-3,17.9%
same,inhibition at 10 µM,NCI-H23,8.6%
same,inhibition at 10 µM,HL-60,2.65%
same,inhibition at 10 µM,MDA-MB-231,7.65%
same,inhibition at 10 µM,KM12,11.7%
same,inhibition at 10 µM,MDA-MB-468,0.73%
same,logD at 1.417 h,[1],2.06
same,inhibition at 10 µM,SF-268,5.01%
same,inhibition at 10 µM,T47D,54.4%
same,inhibition at 10 µM,Hs-578T,6.34%
same,inhibition at 10 µM,CCRF-CEM,1.1%
same,inhibition at 10 µM,MCF7,12%
same,inhibition at 10 µM,NCI-H522,10.4%
same,inhibition at 10 µM,ACHN,4.32%
same,inhibition at 10 µM,HCT-116,15.8%
same,inhibition at 10 µM,U-251,3.02%
same,inhibition at 10 µM,SF-539,2.82%
same,inhibition at 10 µM,MDA-MB-435,6%
same,inhibition at 10 µM,SK-MEL-2,0.58%
same,inhibition at 10 µM,HOP-92,25%
same,inhibition at 10 µM,RPMI-8226,20.8%
same,inhibition at 10 µM,HT-29,9.2%
same,inhibition at 10 µM,HOP-62,7.41%
same,inhibition at 10 µM,NCI-H322M,1.19%

# From ChEMBL document CHEMBL5247578, “Effective synthesis of benzimidazoles-imidazo[1,2-a]pyrazine conjugates: A comparative study of mono-and bis-benzimidazoles for antitumor activity” (Eur J Med Chem, 2019)
